Compound activity: PubChem, Johns Hopkins Ion Channel Center
RGS4 act – RGS4 potentiators or activators, primary screen, cell-based, HEK293 M3R inducible RGS4, calcium flux. B-score at 10 µM. carbachol calcium flux Fluo4; hits give low values. 310,000 tested, 0.92% active;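 active = B-score of the integrated calcium signal more than 4 SD below the library mean, with starting fluorescence not abnormally high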;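 also: negative B-score means reduced calcium response which marks RGS4 activation or potentiation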
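Also added: carbachol at ECmax as muscarinic agonist stimulus; Assay system: HEK293 cells with stable M3R and inducible RGS4; Timing: overnight RGS4 induction, 30 min dye load 37 °C, 20 min compound RT; Measured by: Fluo4-AM (2 µM) calcium-flux fluorescence, kinetic read.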
RGS4 block – RGS4 inhibitors, primary screen, cell-based, HEK293 M3R inducible RGS4, calcium flux; Regulator of G-protein signaling 4 (Homo sapiens), P49798; Fluo-4 calcium flux; hits give high values; triggered by carbachol at its EC20; B-score at 10 µM; 310,000 tested, 0.45% active;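 active = B-score, a plate-corrected calcium signal, over three deviations above library mean, with baseline fluorescence within five deviations of library mean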;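 also: RGS4 expression induced by doxycycline in cells with stable M3 receptor; B-score is computed from the integrated fluorescence ratio over baseline after carbachol; higher B-score means a larger calcium signal and so more RGS4 inhibition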
Target sequence (P49798 whole entry, looked up): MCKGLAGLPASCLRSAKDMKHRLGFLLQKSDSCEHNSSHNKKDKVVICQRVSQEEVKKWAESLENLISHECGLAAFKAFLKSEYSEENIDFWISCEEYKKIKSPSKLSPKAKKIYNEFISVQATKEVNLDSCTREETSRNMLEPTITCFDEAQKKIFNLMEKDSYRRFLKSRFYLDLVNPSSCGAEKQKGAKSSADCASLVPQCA
MrgX1 allo act – positive allosteric modulators of MrgX1, primary screen, HEK293 cells, Fluo-4 calcium flux | Mas-related G-protein coupled receptor member X1 (Homo sapiens), Q96LB2 | FDSS; hits give high values | B-score at 10 µM | 310,000 tested, 0.63% active;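 active = plate-corrected calcium response at least 3 library SD above typical, normal starting fluorescence, not activating the receptor alone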;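 also: compound read alongside a low EC10 to EC30 dose of BAM8-22 agonist; peak minus trough fluorescence over baseline measured at the second addition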
Target sequence (Q96LB2 whole entry, looked up): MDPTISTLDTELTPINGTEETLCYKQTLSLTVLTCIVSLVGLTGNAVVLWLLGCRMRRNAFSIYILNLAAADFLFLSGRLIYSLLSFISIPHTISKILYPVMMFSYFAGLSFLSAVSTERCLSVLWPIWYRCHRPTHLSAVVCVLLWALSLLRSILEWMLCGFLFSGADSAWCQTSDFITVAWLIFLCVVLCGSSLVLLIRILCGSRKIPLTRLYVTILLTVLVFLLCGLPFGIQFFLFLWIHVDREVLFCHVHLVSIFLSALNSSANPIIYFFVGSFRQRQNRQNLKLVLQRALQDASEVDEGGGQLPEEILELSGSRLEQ
MrgX1 antagonist – antagonists of human MrgX1 receptor, primary screen, HEK293 cells, Fluo-4 calcium flux | BAM8-22 antagonism; hits give low values | B-score at 10 µM | 310,000 tested, 1.3% active | AID 588676, 2011;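 active = calcium-response B-score plate-corrected more than 3 library SD below zero, starting fluorescence within 5 deviations, no agonist response on first addition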;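 also: peak minus trough fluorescence over baseline after final BAM8-22 challenge near maximal dose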
MrgX1 agonist – agonists of human MrgX1 receptor, primary screen, HEK293 cells, Fluo-4 calcium flux; Mas-related G-protein coupled receptor member X1 (Homo sapiens), Q96LB2; Fluo-4 calcium fluorescence, agonist mode; hits give high values; B-score at 10 µM; 310,000 tested, 0.44% active; AID 588627, 2011;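 active = calcium response B-score plate-corrected fluorescence ratio at least 3 library SD, with starting fluorescence B-score inside 5 SD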
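Material: MrgX1-expressing HEK293 cells; input: 15,000 cells per well; doses: test compound given as first of three sequential additions; schedule: overnight plating before 1 h dye loading; technique: Fluo-4 NW calcium-flux fluorescence, kinetic read; evaluation: baseline-normalised fluorescence change ratio, B-scored; control set: plate-wise positive and negative controls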
RGS4 inh valid – enhanced carbachol calcium response, M3R/RGS4 cells, RGS4 inhibitor project, cell-based, validation screen, HEK293 M3R/RGS4, calcium flux. shares compounds with RGS4 block. carbachol calcium Fluo-4 fluorescence; carbachol added at its EC20; 0 = buffer wells, 100 = carbachol control. calcium response, % at 10 µM. 1,700 tested, 65% active. AID 492999, 2010;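 active = duplicate-averaged calcium response above the buffer-only control mean plus 5 SD of those controls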;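 also: integrated fluorescence ratio F max minus min over baseline F0; higher response in RGS4-induced cells means RGS4 inhibition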
RGS4 uninduced – carbachol calcium response in non-induced M3R cells, confirmation, counter-screen for RGS4 inhibitor project, cell-based, HEK293 M3R. shares compounds with RGS4 block. carbachol calcium Fluo-4; submaximal (EC20) carbachol stimulus; buffer wells 0%, carbachol control wells 100%. activity (percent), % at 10 µM. 1,900 tested, 20% active; call rule not given here;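 also: RGS4 induction absent so cells express M3R without RGS4; higher means more calcium signal and flags a non-specific hit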
M3R basal Ca ctr – second counter-screen for RGS4 inhibitors: non-induced cells without carbachol; shares compounds with RGS4 block; HEK293 M3R/RGS4 non-induced, Fluo-4 calcium, no carbachol; normalised: buffer wells 0%, carbachol wells 100%; calcium response (agonist-mode artifact), % at 10 µM; 1,900 tested, 22% active;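 active = duplicate-averaged calcium rise in uninduced cells above buffer wells' mean plus 5 SD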
A number is an active result; . = inactive; / = not tested or not shown. A selection: hits, their analogues and other compounds. The true share with any hit is near 3.5%.

SMILES	RGS4 act	RGS4 block	MrgX1 allo act	MrgX1 antagonist	MrgX1 agonist	RGS4 inh valid	RGS4 uninduced	M3R basal Ca ctr
Cc1cc(-c2cc(-c3ccc(Cl)cc3)nc(N)c2C#N)co1	.	9.8	.	.	.	5.0%	.	.
COc1ccc2c(c1)CCc1sc(NC(=O)c3ccco3)nc1-2	.	6.6	.	.	.	26.5%	31.5%	.
COCCCNC(=O)CC1Oc2ccccc2NC1=O (stereo not given)	.	.	.	.	.	/	/	/
Cc1ccc(N/C(N)=N/c2nc3c(c(=O)[nH]2)CCCC3)c(C)c1	.	.	.	.	.	/	/	/
COc1cc(/C=C(/C(=O)c2cccs2)c2nc3ccccc3[nH]2)cc(OC)c1O	.	22	.	.	.	88%	41%	.
CCOC(=O)c1ccc(N2C(=O)c3n[nH]c(-c4ccco4)c3C2c2cccc([N+](=O)[O-])c2)cc1 (stereo not given)	.	6.65	.	.	.	.	.	.
COc1cc(C(=O)NCc2nnc(SCC(=O)NC3CCCCC3)o2)cc(OC)c1OC	.	.	.	.	.	/	/	/
COc1ccc(-c2cc(-c3ccc(O)cc3)nc(N)c2C#N)cc1OC	.	.	.	.	.	/	/	/
COc1ccc(NC(=S)NC(=O)C2CCCCC2)cc1	.	.	.	.	.	/	/	/
Cc1c(C(=O)NNS(=O)(=O)c2ccccc2Cl)sc(=S)n1C	.	.	.	.	.	/	/	/
N#Cc1cc2ccccc2nc1SCc1ccccn1	.	.	.	.	.	/	/	/
CN1CCN(c2ccc(NC(=S)NC(=O)/C=C/c3ccco3)cc2)CC1	.	.	.	.	.	/	/	/
COC(=O)CCCCCN1C(=O)/C(=C\c2ccncc2)SC1=S	.	.	.	.	.	/	/	/
Cc1nc2nc(NC(=O)c3ccco3)nn2c(C)c1Cl	.	.	.	.	.	/	/	/
O=C(NCCC1CCCCN1S(=O)(=O)c1ccc(F)cc1)C(=O)Nc1ccccc1 (stereo not given)	.	.	.	.	.	/	/	/
COCCCNC(=S)N(CCCO)Cc1cc2cc3c(cc2[nH]c1=O)OCO3	.	.	.	.	.	/	.	.
CC1=NN(c2ccccc2)C(=O)/C1=C/c1ccc(-c2ccc(C)c(C(=O)O)c2)o1	.	17.1	.	.	.	73.5%	.	.
CCCCC1=CC2=C(c3ccco3)C(=O)C(C)(OC(=O)c3ccc(OC)cc3)C(=O)C2=CN1c1ccc(OC)cc1 (stereo not given)	.	5.3	.	.	.	7.0%	.	.
C/C(N)=C(/C#N)C(=O)CSc1nc2ccccc2c(=O)n1-c1ccc(C)c(Cl)c1	.	.	.	.	.	/	/	/
COc1ccc(CC(=O)Nc2ccccc2N2CCOCC2)cc1OC	.	.	.	.	.	/	/	/
COc1ccc(-c2cc(C(=O)N3CCCC(C(F)(F)F)C3)c3ccccc3n2)cc1OC (stereo not given)	.	.	.	.	.	/	/	/
COc1ccc(C(=O)/C=C2/C(=O)Nc3ccccc32)cc1	.	7	.	.	.	16%	.	.
Cc1sc(NC(=O)c2ccco2)nc1-c1ccccc1	.	7.01	.	.	.	31.0%	.	.
COc1ccc(C2=Nn3c(nnc3-c3ccccn3)SC2)cc1OC	.	.	.	.	.	/	/	/
CCCCOc1ccc(C(=O)N2CCNC(=O)C2)cc1	.	.	.	.	.	/	/	/
SMILES	RGS4 act	RGS4 block	MrgX1 allo act	MrgX1 antagonist	MrgX1 agonist	RGS4 inh valid	RGS4 uninduced	M3R basal Ca ctr
N#Cc1c(N)n(-c2ccccc2)c(=O)c2cc([N+](=O)[O-])ccc12	.	.	.	.	.	/	/	/
O=C(Nc1ccccc1)O[C@@H]1C[C@H]2CCC(=O)N3CC[C@@H](C1)[C@@H]23	.	.	.	.	.	/	/	/
Cc1ccc(C)c(NC(=S)N2CCCCCC2)c1	/	/	.	.	.	/	/	/
CCn1nc(C)c(CNC(=O)C2CCC(=O)N(CCc3ccc(OC)cc3)C2)c1C (stereo not given)	.	.	.	.	.	/	/	/
O=C(COC(=O)/C=C/c1ccc(C(F)(F)F)cc1)NCc1ccco1	.	.	.	.	.	/	/	/
COc1cc2c(cc1[N+](=O)[O-])n(C(C)C)c(=O)n2C(C)C	.	4.8	.	.	.	.	39%	.
Cc1ccc(-c2ccc(C(=O)NCc3ccccc3)o2)c2ccccc12	.	6.99	.	.	.	.	.	.
CN(C(=O)CSC(=O)c1ccccc1)c1ccccc1	.	.	.	.	.	/	/	/
CCOC(=O)N1CCN(C(=O)C2CCN(C(=O)c3ccc(C(C)(C)C)cc3)CC2)CC1	.	.	.	.	.	/	/	/
CCCS(=O)(=O)c1nc(S(=O)(=O)c2ccc(C)cc2)c(N2CCN(CC)CC2)s1	.	.	.	.	.	/	/	/
COCCCn1cnc2c(c1=O)c1nc3ccccc3nc1n2-c1ccc(C)cc1	.	.	.	.	.	/	/	/
Cc1cccc(C2c3[nH]c4ccccc4c3CCN2C(=O)Cc2n[nH]c(C)n2)n1 (stereo not given)	.	.	.	.	.	/	.	.
Cc1cc(N=Cc2cc(Cl)ccc2O)no1	.	5.7	.	.	.	7.0%	30%	.
Cc1ccc(CNC(=O)CNC(=O)c2ccco2)cc1	.	.	.	.	.	/	/	/
COCc1cc(C)nc(SCc2ccc([N+](=O)[O-])cc2)c1C#N	.	.	.	.	.	/	/	/
CCOC(=O)c1c(CN2CCN(C)CC2)n(C)c2cc(Br)c(OC)cc12	.	.	.	.	.	/	/	/
CCOC(=O)/C(=C/c1ccc(OC(=O)c2ccccc2)cc1)C(C)=O	.	.	.	.	.	/	.	8.5%
